Rad51 HR inh = human RAD51 strand exchange inhibitors, primary screen, biochemical, fluorescence; DNA repair protein RAD51 homolog 1 (Homo sapiens), Q06609; hRad51 DNA strand exchange, fluorescence dequenching; inhibition, % at 10 µM; 0.085% of 200,000 active;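 active = inhibition above 40% at the single screening dose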;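 also: 0% = DMSO control wells and 100% = blanks with heterologous ssDNA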
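Material: human Rad51–ssDNA filaments; Probe or stimulus: labelled 47-mer dsDNA for strand exchange; Doses: single 10 µM dose; Incubation: 37 °C 15-min filament assembly, 30-min compound preincubation, 15-min exchange; Technique: FRET fluorescence dequenching, excitation 485 nm, emission 520 nm; Measure: Fluorescence-based percent inhibition, control- and blank-normalised; Benchmarks: plate control and blank wells.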
PMI act = activators of human PMI, primary screen, biochemical, fluorescence intensity, near-Km mannose 6-phosphate | Mannose-6-phosphate isomerase (Homo sapiens), P34949 | purified human PMI, coupled resazurin fluorescence, 20 min; active compounds read high; 1 = vehicle control, 0 substrate-free wells | activation factor at 20 µM | 0.005% of 190,000 active;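 active = activation factor of 2 or more at 20 µM, relative to plate controls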
Target sequence (P34949 whole entry, looked up): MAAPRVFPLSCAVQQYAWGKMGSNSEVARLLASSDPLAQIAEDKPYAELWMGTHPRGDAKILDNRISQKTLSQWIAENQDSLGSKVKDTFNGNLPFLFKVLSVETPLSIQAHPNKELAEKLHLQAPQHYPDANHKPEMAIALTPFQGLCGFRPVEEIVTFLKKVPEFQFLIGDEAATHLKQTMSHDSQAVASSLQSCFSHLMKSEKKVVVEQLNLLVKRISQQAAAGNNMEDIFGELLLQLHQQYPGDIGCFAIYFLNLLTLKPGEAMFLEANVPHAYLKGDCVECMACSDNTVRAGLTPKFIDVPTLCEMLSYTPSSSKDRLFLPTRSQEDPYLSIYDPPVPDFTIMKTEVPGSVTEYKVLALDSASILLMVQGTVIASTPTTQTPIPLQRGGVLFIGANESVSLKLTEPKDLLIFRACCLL
m-calpain inh = inhibitors of pig calpain II, primary screen, biochemical, fluorogenic peptide substrate, 1536-well | AID 1236, 2008 | 0.37% of 220,000 active | purified calpain II, 30 min | inhibition, % at 16 µM;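 active = inhibition above about 50%, limit read from the data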
Lmaj promast = Leishmania major promastigote growth inhibition, primary screen. Leishmania major promastigotes, resazurin fluorescence viability. inhibition, % at 10 µM. 9% of 200,000 active; in the data active = inhibition above about 50%;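 also: promastigotes grown with compound for 44 hours at 28 °C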
PMI act satM6P = human PMI activators, high substrate, primary screen, biochemical, fluorescence intensity, near-saturating mannose 6-phosphate; Mannose-6-phosphate isomerase (Homo sapiens), P34949; coupled PMI enzyme assay, resazurin fluorescence, 20 min; active compounds read high; 1 = untreated enzyme, 0 = substrate-free blank; activation factor at 20 µM; 0.34% of 190,000 active; AID 1216, 2008;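 active = activation factor of 2 or more at 20 µM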
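test system = human PMI in coupled enzyme assay | medium = HEPES-buffered pH 7.4 with magnesium and detergent | also added = 1.0 mM mannose-6-phosphate substrate with 0.22 mM NADP+ | compound = 20 µM single dose | times = 20 min incubation at room temperature | measured by = resorufin fluorescence (Ex 544/Em 590 nm) from resazurin via diaphorase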
WT yeast gro inh = growth inhibition of WT strain, primary screen, mitochondrial fusion inhibitor project, WT and mutant strains, chemical genetic | mitochondrial fusion phenotypic screen | inhibition, % at 10 µM | 2.1% of 190,000 active | AID 1362, 2008; in the data active = inhibition above about 58%; tested in S. cerevisiae
Numbers without * were called inactive; i = inactive; x = no result shown. Only some compounds are listed: those with a hit (about 9.8% of all), similar ones and a draw of the others.

SMILES	Rad51 HR inh	PMI act	m-calpain inh	Lmaj promast	PMI act satM6P	WT yeast gro inh
N#CC(c1ccccc1)c1ccc(C(=O)c2ccc(F)cc2)cc1 (centres undefined)	-0.9	1	34.5	59.9*	1	45.0
COCCCNC(=S)NC(=O)c1ccc(C)cc1	3.5	1	3.0	-7.2	0.9	3.5
O=C(c1ccco1)N1CCN(C(c2ccc(Cl)cc2)c2nnnn2CC2CCCO2)CC1 (centres undefined)	0.0	1.2	-12.8	62.9*	1.3	11.8
CCCCN(CC)C(=S)Nc1ccc2nc(N3CCN(C)CC3)cc(C)c2c1	-7.7	0.9	-5.7	53.5*	0.7	8.0
O=C(NC1CCCC1)C(c1ccncc1)N(C(=O)c1csnn1)C1CCCC1 (centres undefined)	10.5	1	-2.5	-5.2	0.9	-15.5
O=C1C=CC(=O)N1c1ccc(OC(F)F)cc1	24.0	1.3	-10.3	-3.6	1.7	41.7
O=[N+]([O-])c1cc(/C=N/N/C(=N/c2ccccn2)c2ccccn2)ccc1O	-21.6	1.2	12.5	51.6*	1.4	5.5
CCOCCCNc1ncnc2c1[nH]c1ccccc12	2.9	0.9	-49.1	44.0	1	-14.6
COc1ccc(S(=O)(=O)NCC(c2cccnc2)N2CCN(c3ccccc3)CC2)cc1C (centres undefined)	x	1	-24.8	96.9*	1	-4.5
O=C(CSc1nc2ccccc2c(=O)n1-c1ccc(F)c(Cl)c1)Nc1cccc(S(=O)(=O)N2CCOCC2)c1	x	0.9	-53.6	41.3	0.9	6.9
Oc1ccc(CNc2ccc(F)cc2)c2cccnc12	-6.9	0.6	-65.0	-3.1	0.3	11.4
COc1ccc(CN2CCC(CO)(CCOc3ccccc3)CC2)cc1C	x	1	25.1	85.0*	1	14.7
COc1ccc(C(=O)N2CCCC(c3nc(-c4ccc(OC)c(OC)c4)no3)C2)c(OC)c1 (centres undefined)	5.8	1	34.0	86.7*	1	23.2
COc1ccc(NCc2ccc([N+](=O)[O-])s2)c(OC)c1	9.1	1.1	-8.1	98.0*	1	-1.4
CC(/C=C1\SC(=S)N(NC(=O)c2cccc(O)c2)C1=O)=C\c1ccccc1	2.1	0.7	0.1	-0.7	0.8	85.6*
CC(C)(C)c1cccc(/C=N/O)c1O	0.8	1	-20.3	52.5*	0.8	6.5
Cc1ccc(CNC(=S)NCc2ccncc2)cc1	6.4	1	-19.8	-8.9	1	4.4
N=c1c2c(-c3ccccc3)c(-c3ccccc3)n(Cc3ccco3)c2ncn1Cc1ccccc1	1.4	0.9	-14.9	100.2*	0.9	x
CCOc1ccc(C(=O)OC2CCN(C)CC2)cc1	-11.8	1.2	-21.4	100.2*	1.2	-16.9
CC(OC(=O)c1cc2sccc2n1C)C(=O)NC(C)(C)C (centres undefined)	2.7	1	-2.3	0.1	1.1	-16.0
C=CCn1c(=O)c2ccc(C(=O)NCc3ccccc3)cc2n(Cc2ccc(Cl)cc2)c1=O	3.0	0.9	21.8	-1.7	1	1.6
C=CCn1cnc2c(c1=O)c1nc3ccccc3nc1n2/N=C/c1cccc(OC)c1OC	x	1	x	x	1	x
O=c1/c(=C\c2cc([N+](=O)[O-])cc([N+](=O)[O-])c2O)sc2nc3ccccc3n12	i	1.7	19.1	-8.5	2.4*	-1.2
CCC(=O)NCCCOc1ccccc1	0.4	1	-4.1	-5.6	1	x
O=S(=O)(NCC(c1cccnc1)N1CCOCC1)c1ccccc1 (centres undefined)	-0.9	1	-1.5	-2.3	0.9	13.6
SMILES	Rad51 HR inh	PMI act	m-calpain inh	Lmaj promast	PMI act satM6P	WT yeast gro inh
COC(=O)CN1C(=S)N(Cc2ccccc2)C(=O)C1CC(=O)Nc1ccc(Br)cc1 (centres undefined)	0.4	0.9	20.2	88.3*	1	18.2
COc1ccc(N(C)S(=O)(=O)c2cccc(C(=O)OC(C(=O)Nc3cc(C)cc(C)c3)c3ccccc3)c2)cc1 (centres undefined)	-3.4	0.9	-36.4	95.7*	0.9	-2.1
CC(C)NS(=O)(=O)c1ccc(CCC(=O)N2CCCCC2)cc1	1.2	1.1	15.0	11.3	1.1	-5.0
COCCn1nnnc1C(c1ccccc1)N1CCN(c2ccccc2)CC1 (centres undefined)	-1.4	1.1	-10.1	0.7	0.7	-8.1
COC(=O)c1sc(-c2cccs2)cc1NC(=O)/C=C/C(=O)O	21.4	x	-162.3	x	x	x
COCCn1c(=O)[nH]c(=O)c2c1nc(-c1cc(Br)c3c(c1)OCO3)n2Cc1ccccc1	3.0	1	-46.4	13.2	1.1	5.5
O=C(CCC(=O)N1CCN(S(=O)(=O)c2ccc(Cl)cc2)CC1)Nc1cccc(Br)c1	14.9	0.7	83.2*	6.5	0.9	25.2
CC1(C)Cc2ccccc2C2=NNC(=O)C2=N1	13.7	0.2	i	100.4*	0.2	-23.6
CCOC(=O)c1ccc(Nc2nnc(C)c3ccccc23)cc1	2.6	x	-5.7	x	x	x
CCCN1C(=O)/C(=C/c2ccc(N3CCCC3)c(C)c2)NC1=S	i	0.8	21.0	42.5	0.8	69.4*
COc1ccc2c(c1)C(=O)[C@H](O)[C@@H](c1ccc(OC)c(Br)c1)O2	-3.6	1	-87.3	98.8*	0.9	11.7
COc1cccc(C2=CC(c3ccc(N(C)C)cc3)n3nnnc3N2)c1 (centres undefined)	-2.3	1.1	0.5	1.8	1	16.4
CC(C)C(=O)N1CCN(c2ccc(NC(=O)c3ccc(Br)o3)cc2)CC1	-6.0	0.9	20.3	-0.1	1	16.0
Cc1ccc(C(C[N+](=O)[O-])c2c(N)n(C)c(=O)n(C)c2=O)cc1 (centres undefined)	14.7	x	-6.6	x	x	x
Cc1cc(Cl)ccc1NC(=S)NCc1cccs1	-8.0	0.9	13.4	77.0*	1	12.0
CCOC(=O)c1c(C)nc2sc3c(=O)n(-c4ccc(C)cc4)cnc3c2c1-c1ccc(OC)cc1	-1.3	1	-55.9	-0.4	1	6.6
COc1ccc(C(CC(=O)N2CCCCC2)C(C)C)cc1 (centres undefined)	24.5	x	-2.7	x	x	x
Clc1cccc(-c2nc3nc4ccccc4nc3n2Cc2ccccc2)c1	-13.7	1	-17.5	52.1*	1.1	-9.1
Cc1oc(S(=O)(=O)N(C)C)cc1C(=O)Nc1ccc(Cl)cc1	17.0	x	-1.7	x	x	x
COc1ccc(S(=O)(=O)N(CC(=O)Nc2ccc(S(=O)(=O)N3CCOCC3)cc2)c2ccccc2)cc1	-23.9	0.9	-67.5	14.7	1	10.1

Compound activity as filed in PubChem.
